# PubChem BioAssay AID2152 (The Scripps Research Institute Molecular Screening Center, 2009)
# The whole screen tested about 2,300 compounds, of which about 25 (1%) were called active. This excerpt belongs to a sample that is enriched for actives. Values without a mark were called inactive.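 Rule for the calls: active = mean inhibition over three replicate wells above the hit threshold derived in the earlier primary screen (cut at about 45% in these data); inactive = the rest.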
# Test system: Hepatitis C virus core protein (core106 dimerization)
# Test: inhibitors of HCV core protein dimerization, confirmation, biochemical, TR-FRET, triplicate (AID 2152);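 note: 0% = DMSO wells and 100% = unlabelled core106 competitor control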
# Conditions: TR-FRET GST-/Flag-core106 dimerization, HTRF; at 5 µM; hits give high values
# Procedure, shortened: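 Test system – GST- and Flag-tagged HCV core106 peptides, dimerization via antibody TR-FRET · Amount – 17 nM Flag- plus 13.5 nM GST-core106 · Schedule – 4 h incubation, 22.5 °C · Compound dosing – one 5 µM dose, 0.5% DMSO · Detection – TR-FRET, 340 nm excitation, 671/617 nm emission · Reagent – Eu(K)-anti-GST plus XL665-anti-FLAG antibodies · Read-out basis – percent inhibition from emission ratio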
row,Structure (SMILES),inhibition
1,O=C(O)C1Nc2c(O)cccc2C2C=CCC12 (centres undefined),53.8% (active)
2,CC1Cc2ccccc2N1Cc1cc(=O)n2ccsc2n1 (centres undefined),3.14%
3,COc1ccc(CC(=O)Nc2ccc(-c3nnc(-c4ccccc4)o3)cc2)cc1OC,56.3% (active)
4,O=C(/C=C\c1ccc2c(c1)OCO2)Nc1c2c(nn1-c1ccc(Cl)cc1)CSC2,-1.47%
5,CC1CCCCC12NC(=O)N(CC(=O)c1ccc[nH]1)C2=O (centres undefined),-2.48%
6,COc1cccc(/C=N/NC(=O)c2nc(-c3ccccc3)cc(-c3ccccc3)n2)c1,6.79%
7,CC(=O)NS(=O)(=O)c1ccc(NC(=O)c2cc(-c3ccc(C)c(C)c3)nc3ccccc23)cc1,5.8%
8,COc1ccc(/C=C/C(=O)Nc2cc(C)nn2-c2nc3ccccc3n2Cc2cccc([N+](=O)[O-])c2)cc1,-5.15%
9,Cc1oc(-c2ccc(F)cc2)cc1-c1nn2c(-c3ccoc3C)nnc2s1,20.6%
10,Cc1ccc(N2C(=O)N3[C@H](c4ccc(F)cc4)[C@@H]4C(=O)N(C5CCCCC5)C(=O)[C@@H]4[C@]3(Cc3ccccc3)C2=O)cc1,-1.83%
11,COc1ccc(C(=S)N2CCOCC2)cc1OC(=O)c1cc([N+](=O)[O-])c(C)c([N+](=O)[O-])c1,3.86%
12,CCOc1cc(/C=C2\C(=O)N(c3nc(-c4ccc(Br)cc4)cs3)N=C2c2ccccc2)ccc1O,58.1% (active)
13,O=C1CC(c2ccco2)Cc2nc(N3CCc4ccccc4C3)ncc21 (centres undefined),0.9%
14,COc1ccc(-n2c(-c3ccccc3)nc(=S)c3c2CCCC3)cc1,33.8%
15,Cc1ccc(NC(=O)Nc2nnc(Cc3ccc([N+](=O)[O-])cc3)s2)cc1,6.61%
16,CN(C)c1ccc(/C=C/C=C2/SC(=S)N(c3ccccc3)C2=O)cc1,-12.6%
17,COc1ccc(/C=C2\SC(=S)N(NC(=O)c3csc4c3CCCC4)C2=O)cc1,-8.8%
18,N#Cc1c(-c2ccco2)cc(-c2ccccn2)nc1N,3.09%
19,N#CC(=C1CCCC1)c1nc(-c2ccccc2O)cs1,-2%
20,CCN(CC(=O)Nc1ccc(OC)cc1)C(=O)Cc1cccs1,6.25%
21,COc1cccc(NC(=O)c2cc(-c3ccc(C)o3)nc3ccccc23)c1,-3.59%
22,COc1ccc2c(c1)[nH]c(=O)c1sc3ccccc3c12,-0.73%
23,O=C(N/N=C/c1ccc([N+](=O)[O-])o1)c1cn(-c2ccccc2)nc1-c1ccc(Cl)cc1,-1.11%
24,Cc1cccc(N2CC(C(=O)Nc3nnc(SCC(=O)N4CCOCC4)s3)CC2=O)c1 (centres undefined),11.4%
25,CCOc1ccccc1C1C(C#N)=C(N)SC(N)=C1C#N,1.92%
26,Cc1[nH]c2ccccc2c1CCNC(=O)c1ccc2c(c1[N+](=O)[O-])C(=O)c1ccccc1C2=O,-6.67%
27,CC(C)(C)c1nnc2sc(SC/C(O)=C(\C#N)c3nc4ccccc4[nH]3)nn2c1=O,0.37%

row,Structure (SMILES),inhibition
1,CC(C)Cc1nc(N2CCN(C(=O)c3ccco3)CC2)c(C#N)c2c1CCC2,-9.13%
2,COc1cc(C(=O)NCC(=O)OCC(=O)c2cccc3ccccc23)cc(OC)c1OC,-3.85%
3,Cc1ccc(OCC(=O)c2cc(C)c(C)cc2C)c([N+](=O)[O-])n1,-9.54%
4,COc1ccc(/C=N\NS(=O)(=O)c2ccc(Cl)cc2)cc1COc1ccccc1[N+](=O)[O-],-7.14%
5,Cc1cccc(N2CC(C(=O)Nc3nnc(SCc4ccccn4)s3)CC2=O)c1 (centres undefined),21.3%
6,COc1cc(-c2cc(C(=O)OCC(=O)Nc3ccc4c(c3)OCO4)c3ccccc3n2)cc(OC)c1OC,4.02%
7,COC/C=C/C1=CC2=CC(=O)C(C)(OC(=O)c3cnc4ccccc4n3)C(=O)C2=CN1Cc1ccc(OC)cc1 (centres undefined),2.72%
8,CS(=O)(=O)N1CCc2cc(-c3csc(NC(=O)C(c4ccccc4)c4ccccc4)n3)ccc21,-5%
9,CCCN(CCC)C(=O)CC(c1ccc(F)cc1)c1ccco1 (centres undefined),-2.6%
10,COc1ccc(C2C(C#N)=C(N)SC(N)=C2C#N)cc1OC,2.28%
11,O=c1nc2s/c(=C\c3ccco3)c(=O)n2nc1Cc1ccc(F)cc1,14.3%
12,CNC(=O)COC(=O)c1cc(-c2ccco2)nc2ccccc12,12.2%
13,COc1ccccc1C(CCN(Cc1cccs1)C(C)=O)c1ccco1 (centres undefined),-3.29%
14,O=C(/C=C/c1ccc2ccccc2n1)N1CCN(c2ccccc2)CC1,-3.48%
15,Cc1csc(SCC(=O)Nc2sc3c(c2C#N)CCC3)n1,-4.85%
16,CC(=O)Oc1ccc(C(=O)[C@H]2[C@H]3C(=O)N(c4ccccc4)C(=O)[C@H]3[C@@H]3C=CC=NN32)cc1,-1.31%
17,Cc1ccc(C)c(N2CCN(C(=O)CSc3ccsc3[N+](=O)[O-])CC2)c1,12.5%
18,O=C(Nc1ccc(N2CCCC2)c(Cl)c1)c1ccc2c(c1)OCCO2,-0.93%
19,CC(C)C(C)(C#N)NC(=O)CSc1nc2scc(-c3ccco3)c2c(=O)n1-c1ccccc1 (centres undefined),-0.21%
20,Cc1ccc(Cn2c(C(C)Nc3nc(-c4ccc(Cl)c([N+](=O)[O-])c4)cs3)nc3cc(C(F)(F)F)ccc32)cc1 (centres undefined),5.29%
21,COc1ccc2c(c1[N+](=O)[O-])CCC/C2=N/OC(=O)c1ccccc1SC,-1.21%
22,O=Cc1cn(-c2ccccc2)nc1-c1cc2c(ccc3ccccc32)oc1=O,-0.21%
23,COc1ccccc1NS(=O)(=O)c1cc(NC(=O)Nc2ccc(Cl)cc2Cl)ccc1N1CCCCC1,-5.21%
24,C=CCOc1ccc(-c2nc3c(c(=O)[nH]c(=O)n3Cc3ccccc3)n2CCCOC)cc1,3%
25,CN(CC(=O)Nc1c(Cl)cccc1Cl)C(=O)c1cccc(-n2cccc2)c1,2.1%
26,COc1ccccc1Nc1ncc(-c2cccs2)s1,-8.18%
27,Cc1cc([N+](=O)[O-])cc2c1NC(c1ccccn1)C1CC=CC21 (centres undefined),8.17%

row,Structure (SMILES),inhibition
1,COc1ccccc1/C=c1\sc2nc(-c3ccco3)nn2c1=O,8.15%
2,Cc1ccc(NC(=O)CN2C(=O)N/C(=C/c3ccco3)C2=O)cc1,-4.53%
3,CC(C)(C)C(=O)COC(=O)c1c2c(nc3ccccc13)CCC2,-3.89%
4,CCOC(=O)C1=C(c2ccccc2)NC(=S)NC1c1cc([N+](=O)[O-])ccc1OC (centres undefined),-1.99%
5,Cc1ccc(C)c(NC(=O)CSc2nc3nc(-c4cccs4)cc(C(F)(F)F)c3c(=O)[nH]2)c1,4.9%
6,O=c1c2c3nc4ccccc4nc3n(/N=C/c3ccco3)c2ncn1CCC1=CCCCC1,2.56%
7,Cc1ccc(C2C(C#N)=C(N)Oc3c2sc2ccccc32)o1 (centres undefined),14%
8,Cc1ccc(C)c(S(=O)(=O)N2CCC(c3nc4c(nnn4Cc4ccc5c(c4)OCCO5)c(=O)[nH]3)CC2)c1,7.31%
9,O=C(NNC(=O)c1cccc(-n2cccc2)c1)c1ccc(F)cc1,9.23%
10,COc1ccccc1CCNC(=O)c1cc(-c2ccccn2)nc2ccc(Br)cc12,-9.45%
11,CC1CC1C(=O)Nc1nc(-c2cccs2)c(-c2cccs2)s1 (centres undefined),7.18%
12,COc1ccccc1NC(=O)c1ccc(SCC(=O)NCc2ccccc2Cl)c([N+](=O)[O-])c1,-1.75%
13,O=[N+]([O-])c1ccc(Oc2cc(NC3CCCCCCC3)c([N+](=O)[O-])cc2[N+](=O)[O-])cc1,-0.42%
14,COc1ccc(-c2cc(C(=O)Nc3sc4c(c3C#N)CCCC4)c3ccccc3n2)cc1OC,-1.02%
15,CC1=C(C#N)C(=O)N(C2CCS(=O)(=O)C2)C(=O)/C1=C\c1ccco1 (centres undefined),56.2% (active)
16,Cc1ccc(NC(=O)c2cc(-c3ccc(C)o3)nc3ccccc23)cc1,-0.19%
17,Cc1ccc2nc(C)cc(C(=O)OCC(=O)c3ccc(Cl)c([N+](=O)[O-])c3)c2c1,-4.97%
18,CCOC(=O)c1cccc(NC(=O)C2CCCN(c3nnc(N4CCCC4=O)s3)C2)c1 (centres undefined),-7.1%
19,N#Cc1ccc(C23CC4(C2)[C@H](CN(P(=O)(c2ccccc2)c2ccccc2)[C@@H]4c2ccccc2)C3c2ccc(Cl)nc2)cc1 (some centres undefined),8.04%
20,O=C(O)CCC(=O)N1N=C(c2cccs2)CC1c1cn(-c2ccccc2)nc1-c1ccccc1 (centres undefined),7.42%
21,COc1ccc(C(=O)[C@H]2[C@H]3C(=O)N(c4ccc(C)cc4)C(=O)[C@H]3C3C=CC=NN32)cc1 (some centres undefined),2.52%
22,CN(CC(=O)Nc1sccc1C#N)C1CCCCC1,6.43%
23,O=C(COC(=O)c1ccccc1Oc1ccccc1)NCc1ccco1,-1.91%
24,O=C(COC(=O)/C=C/c1ccc(Br)o1)Nc1ccc2[nH]c(=O)[nH]c2c1,24.5%
25,O=C(Cn1cnc2sc(-c3ccccc3)cc2c1=O)NCc1ccco1,3.55%
